From ChEMBL document CHEMBL3997850 (ACS Med Chem Lett, 2017) come the findings set out here.

Data set [1] has as its target T1, Nuclear receptor subfamily 1 group I member 2 (Homo sapiens, UniProt O75469).
T1 sequence (O75469 whole entry): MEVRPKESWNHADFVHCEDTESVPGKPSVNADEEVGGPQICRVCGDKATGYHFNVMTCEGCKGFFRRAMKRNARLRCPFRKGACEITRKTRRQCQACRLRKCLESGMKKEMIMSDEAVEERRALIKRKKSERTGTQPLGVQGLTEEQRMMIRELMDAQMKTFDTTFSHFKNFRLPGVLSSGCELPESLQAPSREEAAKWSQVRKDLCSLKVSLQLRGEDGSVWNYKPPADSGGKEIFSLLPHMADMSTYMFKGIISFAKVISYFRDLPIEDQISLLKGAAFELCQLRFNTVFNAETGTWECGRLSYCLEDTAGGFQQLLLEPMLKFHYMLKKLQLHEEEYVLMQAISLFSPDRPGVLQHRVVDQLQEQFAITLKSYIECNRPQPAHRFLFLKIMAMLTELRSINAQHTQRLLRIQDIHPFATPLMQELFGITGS
In words: Induction of PXR (unknown origin) expressed in human HepG2 cells after 24 hrs by dual-glo luciferase reporter gene assay. The class given is ADME, cell-based. The method, boiled down:
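HepG2 cells transfected with human or rat PXR/CYP3A4 reporter, grown 24 h in phenol-red-free MEM with 2 mM L-glutamine and 10% charcoal-stripped FBS at 37 °C, 5% CO2. Compound added at 10 µM final with 0.6% DMSO for 24 h. Dual-Glo firefly then Renilla luminescence read; firefly/Renilla ratio normalized to control-compound wells as % induction.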

For the next data set, the target named is Cytochrome P450 2C9 (Homo sapiens, UniProt P11712). In words: Inhibition of recombinant human CYP2C9 assessed as decrease in hydroxylation of 7-methoxy-4-(trifluoromethyl)-coumarin by fluorimetric method. The class given is ADME. The settings on record: recombinant enzyme. The method, boiled down: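 Recombinant human isozymes with substrate at Km concentration: CYP2C9 with 7-methoxy-4-(trifluoromethyl)coumarin, CYP2D6 with 7-methoxy-4-methylcoumarin. Hydroxylation read fluorimetrically, inhibitor 0–25 µM.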

The next data set deals with Cynomolgus monkey. In words: AUC in cynomolgus monkey at 4 mg/kg, iv or 10 mg/kg, po by LC/MS/MS analysis. Format: ADME, organism-based, Macaca fascicularis. Particulars: in vivo. The method, boiled down:
(§1)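 Male cynomolgus monkeys given 4 mg/kg IV (5% DMAC, 40% propylene glycol in saline) or 10 mg/kg orally (0.5% methylcellulose). EDTA plasma collected pre-dose through 24 h. Acetonitrile protein precipitation, then LC/MS/MS quantification, linear 2–10000 nM. PK parameters by standard non-compartmental methods.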

Data set [2] in a line: Clearance in rat at 5 mg/kg, iv or 5 mg/kg, po by LC/MS/MS analysis. Format: ADME, organism-based. The settings on record: in vivo. The method, boiled down: (§2)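 Male rats, 5 mg/kg IV in 10% DMAC/saline or 5 mg/kg oral in 0.5% aqueous methylcellulose. Plasma (EDTA) sampled pre-dose to 24 h. Quantified by acetonitrile precipitation and LC/MS/MS (2–10000 nM range, 0.1 mL). Non-compartmental analysis of concentration–time data.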

A short description of data set [3]: Clearance in beagle dog at 5 mg/kg, iv or 10 mg/kg, po by LC/MS/MS analysis. Format: ADME, organism-based, Canis lupus familiaris. Particulars: in vivo. The method, boiled down:
(§3)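 Male beagle dogs dosed 5 mg/kg IV in 10% DMAC in saline or 10 mg/kg oral in 5% DMAC in 0.5% methylcellulose. EDTA blood taken from pre-dose to 24 h and spun to plasma. Plasma proteins precipitated with acetonitrile, then LC/MS/MS (linear 2–10000 nM, 0.1 mL plasma). Parameters derived by non-compartmental analysis.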

Data set [4] can be described thus: Volume of distribution at steady state in rat at 5 mg/kg, iv or 5 mg/kg, po by LC/MS/MS analysis. Format: ADME, organism-based. The settings on record: in vivo, read-out: Vdss. The method, boiled down:
as §2

Data set [5] can be described thus: Half life in beagle dog at 10 mg/kg, po by LC/MS/MS analysis. Format: ADME, organism-based, Canis lupus familiaris. The settings on record: in vivo. The method, boiled down:
as §3

A short description of data set [6]: Half life in beagle dog at 5 mg/kg, iv by LC/MS/MS analysis. The class given is ADME, organism-based, Canis lupus familiaris. Particulars: in vivo. The method, boiled down:
as §3

Data set [7] concerns Canis familiaris. The data set can be described thus: AUC in beagle dog at 5 mg/kg, iv or 10 mg/kg, po by LC/MS/MS analysis. Format: ADME, organism-based, Canis lupus familiaris. Particulars: in vivo. The method, boiled down:
as §3

The nature of data set [8]: Oral bioavailability in rat at 5 mg/kg by LC/MS/MS analysis. Particulars: in vivo. The class given is ADME, organism-based. The method, boiled down: as §2
A short description of data set [9]: Oral bioavailability in cynomolgus monkey at 10 mg/kg by LC/MS/MS analysis. Format: ADME, organism-based, Macaca fascicularis. The settings on record: in vivo. The method, boiled down:
as §1

In data set [10] the test system is Mus musculus. The data set can be described thus: Toxicity in mouse up to 2000 mg/kg/day after 28 days by clinical pathology test. Format: organism-based. Particulars: in vivo, 672 h.
The subject of data set [11] is Mus musculus. In words: Toxicity in mouse assessed as effect on food consumption up to 2000 mg/kg/day after 28 days. Format: organism-based. Particulars: in vivo, 672 h.
The subject of data set [12] is Canis familiaris. In words: Toxicity in dog assessed as change in body weight up to 500 mg/kg/day after 28 days. Format: organism-based, Canis lupus familiaris. The settings on record: in vivo, 672 h.

Each structure is given as a SMILES string.

Sequence of Cytochrome P450 2C9 (P11712 whole entry): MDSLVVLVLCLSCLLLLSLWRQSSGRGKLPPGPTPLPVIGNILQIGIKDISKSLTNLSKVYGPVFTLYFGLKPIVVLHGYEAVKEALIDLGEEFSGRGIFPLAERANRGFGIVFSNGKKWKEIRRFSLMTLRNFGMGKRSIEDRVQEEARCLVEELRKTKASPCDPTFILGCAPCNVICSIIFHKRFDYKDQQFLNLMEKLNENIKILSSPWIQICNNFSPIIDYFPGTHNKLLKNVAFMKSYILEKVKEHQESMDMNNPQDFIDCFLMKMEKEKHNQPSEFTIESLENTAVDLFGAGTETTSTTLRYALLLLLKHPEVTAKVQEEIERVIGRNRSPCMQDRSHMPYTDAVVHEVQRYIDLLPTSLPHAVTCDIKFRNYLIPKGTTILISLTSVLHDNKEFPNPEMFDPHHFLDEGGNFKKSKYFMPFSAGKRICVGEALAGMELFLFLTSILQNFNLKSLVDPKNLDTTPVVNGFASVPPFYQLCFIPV

For the compound `NS(=O)(=O)NCCNc1nonc1C(=NO)Nc1ccc(F)c(Br)c1` [EPACADOSTAT], the Activity entry in data set [1] is reported as “Not Active”; in the data set on Mus musculus [10], “Non-Toxic”; in the data set with Mus musculus [11] it was “Non-Toxic”; in the data set with Canis familiaris [12], “Non-Toxic”. Moreover, the “inhibition (INH)” value at Cytochrome P450 2C9 was “Not Active”. The results for the AUC with Cynomolgus monkey and with Canis familiaris [7] were 9.3 µM·h and 29 µM·h, respectively. Moreover, the clearance in data set [2] is 18.3 mL/min/kg; in [3], 8.33 mL/min/kg. Also, the Vd in [4] came to 2 L/kg. Moreover, the half-life (as a rule, the time needed for the level to fall by half in the phase considered) was 4.9 h in [5] and 3.1 h in [6]. The bioavailability (in general, dose-corrected exposure relative to a reference, in per cent) in data set [8] was 11%; in data set [9], 33%.
